zfTRPN1 agonist – zebrafish TRPN1 (NompC) channel agonism; actives 0.18% (n = 220,000); AID 1424; HEK293 zebrafish TRPN1-YFP, Fluo-8 calcium fluorescence; 100% = response to 87 µM carbachol; activation, % at 3 µM;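 active = activation above its plate's cutoff, the mean activation of test wells on that plate plus 3 SD, cut at about 19% in these data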;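 note: 0% = DMSO alone and 100% = 87 µM carbachol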
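System: zebrafish TRPN1-YFP in HEK293 cells / Dosing: 3 µM single point / Timing: dye loading 1 h at 37 °C, then 30 min room temperature / Signal: Fluo-8 calcium fluorescence, excitation 470-495 nm, emission 515-575 nm / Read-out basis: percent activation from peak over basal fluorescence ratio, control-normalized / Control set: high carbachol 87 µM, low DMSO alone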
TRPML3 agonist – activates the human TRPML3 channel. Q8TDD5. HEK293 TRPML3-YFP, Fluo-8 calcium fluorescence; 100% = the carbachol control signal. activation, % at 3 µM. actives 0.29% (n = 220,000). AID 1448;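 active = activation above its plate's cutoff, the mean activation of the plate's test wells plus 3 SD, cut at about 12% in these data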;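 note: 0% = DMSO only wells and 100% = carbachol wells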
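system = HEK293 cells stably carrying human TRPML3-YFP | doses = one concentration, 3 µM nominal, 0.3% DMSO | timing = dye loading 1 h 37 °C then 30 min ambient, 125 s read | detection = Fluo-8 calcium dye fluorescence, ex 470-495, em 515-575 nm | benchmarks = high control carbachol 87 µM, low control DMSO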
OX1R antag-1 – blocks the human orexin 1 receptor; OX1R-expressing cells, FRET antagonist read-out; inhibition, % at 6.6 µM; AID 485270; O43613; actives 1.8% (n = 330,000); in the data active = inhibition mostly above about 38%, no sharp cut-off; inactive = mostly below about 40%;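 note: 0% = agonist challenge alone and 100% = reference antagonist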
CHO parental Ca – counter-screen: ATP calcium response change in parental CHO cells. parental CHO-K1, ATP-induced calcium, Fluo-8 fluorescence. inhibition, % at 5.6 µM. actives 0.63% (n = 330,000). AID 463079;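 active = inhibition above that plate's mean sample inhibition plus 3 SD, cut at about 26% in these data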;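 note: 0% = ATP-challenged DMSO wells and 100% = DMSO wells without ATP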
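Assay system: untransfected parental CHO cell line. Also added: ATP agonist challenge. Dosing: one dose, 5.6 µM nominal. Measured by: Fluo-8 fluorescence. Read-out: % inhibition. Benchmarks: ATP wells versus no-ATP DMSO wells. Repeats: no replicates.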
OX1R antag-2 – blocks the human orexin 1 receptor; O43613; CHO/OX1R cells, Fluo-8 calcium fluorescence, orexin A; inhibition, % at 5 µM; actives 0.43% (n = 330,000);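 active = inhibition above its plate's threshold, mean inhibition of all tested compounds on the plate plus 3 SD, cut at about 37% in these data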;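 note: 0% = orexin A challenge wells and 100% = SB-334867-A antagonist wells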
GPR7 antag – blocks human GPR7 receptor signaling. AID 1861. P48145. GPR7-expressing cells, fluorescence antagonist assay. inhibition, % at 4.4 µM. actives 1.1% (n = 290,000); in the data active = inhibition above about 16%, passing the limit was not always enough;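 note: cells stimulated with the agonist NPW; 0% = agonist with vehicle and 100% = vehicle without agonist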
Target sequence (P48145 whole entry, looked up): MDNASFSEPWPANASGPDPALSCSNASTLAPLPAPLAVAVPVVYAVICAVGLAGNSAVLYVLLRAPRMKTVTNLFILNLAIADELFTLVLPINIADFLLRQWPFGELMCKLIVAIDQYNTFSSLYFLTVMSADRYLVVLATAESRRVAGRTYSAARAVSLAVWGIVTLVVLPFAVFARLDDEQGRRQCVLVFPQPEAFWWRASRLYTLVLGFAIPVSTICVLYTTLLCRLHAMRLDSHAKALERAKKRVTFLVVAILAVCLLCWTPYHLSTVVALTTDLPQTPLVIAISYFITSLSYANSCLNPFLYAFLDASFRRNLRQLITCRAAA
* marks the source's active call; other numbers are inactive results; · = not tested or not shown. Rows were chosen to be rich in hits. Some 3.2% of all compounds tested hit in one or more screens of this group.

SMILES | zfTRPN1 agonist | TRPML3 agonist | OX1R antag-1 | CHO parental Ca | OX1R antag-2 | GPR7 antag
Cc1ccc(S(=O)(=O)Nc2ccccc2N2CCCCC2)cc1 | · | · | 9.8 | -13.8 | 6.1 | ·
CCOC(=O)[C@@H]1[C@H]2COc3ccc(Br)cc3[C@H]2N2C(=O)N(c3ccc(C(F)(F)F)cc3)C(=O)[C@]12C | · | · | 5.7 | -26.2 | -14.4 | ·
[O-][n+]1onc2c1CCc1nnccc1-2 | -1.1 | 0.6 | 19.5 | -1.9 | -7.3 | -7.3
CCn1c2ccccc2c2nnc(SCC(N)=O)nc21 | 0.1 | 0.8 | 45.2 | -3.7 | -13.3 | -12.9
COc1cc(OC)cc(C(=O)NCCN2C(=O)S/C(=C\c3cccs3)C2=O)c1 | 1.0 | 1.0 | 35.1* | 7.3 | -6.9 | -13.9
COc1cccc(C(=O)N(Cc2nc(-c3ccc(C)cc3)no2)C(C)C)c1 | 0.6 | -0.2 | 27.2 | -28.8 | 11.8 | -13.5
O=C1CN(C(=O)COC(=O)c2ccc([N+](=O)[O-])s2)c2ccccc2N1 | · | · | 45.0* | -11.0 | -12.7 | ·
COc1cccc(-c2nnc(NC(=O)c3ccco3)s2)c1 | · | · | 52.9* | -16.8 | -2.4 | 14.5
O=C(N=C1N=C2C=CC(Br)=CN2Cc2ccccc21)c1ccc([N+](=O)[O-])cc1[N+](=O)[O-] | -1.0 | 0.3 | 45.2* | -2.8 | -18.3 | -6.2
COc1ccc(C(=O)c2sc(Nc3ccccc3)c(C(=O)Nc3ccc(OC)c(OC)c3)c2N)cc1 | 1.3 | 1.1 | 17.9 | -6.3 | -3.3 | 8.2
N#CCC(=O)Nc1ccc(C(=O)OCC(=O)NC2CCCc3ccccc32)cc1 (centres undefined) | · | · | 5.9 | 3.9 | -2.1 | ·
COc1ccc(C)cc1N/C(N)=N/c1nc(C)cc(C)n1 | 1.0 | 0.3 | 7.9 | -12.8 | -19.2 | -7.7
Cc1ccc(C2CC2c2n[nH]c(=S)n2-c2ccc(Cl)cc2)cc1 (centres undefined) | 0.1 | -0.3 | 9.7 | 85.7* | 35.3 | -6.8
O=C1[C@@H]2C(Cc3ccc(O)cc3)NC3(C(=O)Nc4ccc(F)cc43)[C@@H]2C(=O)N1c1ccccc1 (some centres undefined) | 1.3 | 0.5 | 19.1 | 0.4 | -16.9 | 0.6
CCOC(=O)c1cccc(NC(=O)COc2ccc([N+](=O)[O-])cc2)c1 | 0.4 | -0.5 | 35.7 | -9.2 | -27.7 | 8.3
COc1ccc(C(=O)NCC(=O)N/N=C/c2ccc(C)o2)cc1OC | · | · | 14.2 | 6.7 | 0.8 | 15.9
COC(=O)c1ccccc1-n1c(C)nc(=O)c(-c2ccccc2)c1C | · | · | · | · | · | -0.8
c1cncc(-c2nc(N3CCCCCC3)c3ccccc3n2)c1 | -3.5 | -2.5 | 29.6 | -24.0 | -26.3 | -17.0
O=[N+]([O-])c1ccc(S(=O)(=O)NCCN2CCOCC2)cc1 | 0.1 | 0.1 | 42.6* | 8.0 | -28.1 | 4.3
CCN(c1ccccc1)S(=O)(=O)c1ccc(Cl)c(NC(=O)CN2CCCCCC2)c1 | 3.0 | 0.0 | 86.8* | 72.9* | 32.1 | -12.5
Cc1ccc(N=Nc2ccc(O)cc2)c(Br)c1 | · | · | 3.2 | 56.0* | 3.6 | -3.1
COc1cc([N+](=O)[O-])c2ncsc2c1 | 1.3 | 0.6 | 69.2* | -11.3 | -7.3 | -0.1
COc1ccccc1NC(=O)CC1S/C(=N/N=C2\CCCc3ccccc32)NC1=O (centres undefined) | 1.3 | 0.3 | 53.9* | 5.7 | 20.1 | 0.1
COc1ccc(CNCCc2ccc(Cl)cc2)cc1OCc1ccccc1 | 3.1 | 1.4 | 7.8 | 41.8* | 2.1 | 5.7
COC(=O)c1cc(C(=O)OCC(=O)N2CCCCC2)cc([N+](=O)[O-])c1 | · | · | 55.6* | -6.5 | 2.3 | ·
CCc1nnc2n1N=C(c1ccc([N+](=O)[O-])cc1)CS2 | 0.7 | -0.2 | 56.1* | -10.9 | -11.8 | -11.4
COc1cccc(C2C(C(N)=O)=C(C)Nc3nc(CCCO)nn32)c1 (centres undefined) | · | · | -9.4 | 9.1 | -2.1 | -2.8
CCOC(=O)N/N=C\c1ccc([N+](=O)[O-])s1 | 1.2 | 0.4 | 52.4* | -4.3 | -4.1 | -2.8
O=C1/C(=C/c2cccc(F)c2)SC(=S)N1NS(=O)(=O)c1ccccc1 | · | · | 7.1 | -8.1 | 3.3 | -4.1
O=C1c2ccccc2-c2ccc(C(=O)N3CCOCC3)cc21 | -1.0 | 0.5 | 60.5* | 4.2 | -20.7 | -3.9
